Data as given in ChEMBL document CHEMBL1129062, “6- and 7-substituted 2-[2'-(dimethylamino)ethyl]-1,2-dihydro-3H-dibenz[de,h] isoquinoline-1,3-diones: synthesis, nucleophilic displacements, antitumor activity, and quantitative structure-activity relationships” (J Med Chem, 1996).

Columns and labels:
L1210 [1] = test: Inhibitory activity against sensitive L1210 cell lines; assay type: functional, cell-based; details: Mus musculus
WiDr [2] = test: Tested against WiDr colon carcinoma (resistant) in the sulforhodamine B assay.; assay type: functional, cell-based; details: Homo sapiens
Procedure, shortened: (§1)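 Sulforhodamine B assay. Cells plated at 50 000/well; drug added on day 2 at 10^1–10^-5 μg/mL in half-log steps from DMSO stock diluted in PBS, final DMSO ≤0.1%. After 8-day exposure at 37 °C, cells fixed with TCA at 4 °C for 1 h and stained 30 min with 0.4% SRB. Dye solubilized in 10 mM Tris and OD read at 564 nm. Six wells per concentration; IC50 averaged.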

[3] = An average for IC50 values in the two solid tumor cell lines and sensitive L1210 leukemia cell line.; assay type: functional, cell-based
A549 [4] = test: Tested against A549 lung carcinoma in the sulforhodamine B assay.; assay type: functional, cell-based; details: Homo sapiens; procedure, shortened: as §1
WiDr [5] = test: Tested against WiDr colon (sensitive) in the sulforhodamine B assay.; assay type: functional, cell-based; details: Homo sapiens; procedure, shortened: as §1
OVCAR-3 = test: Inhibitory activity against OVCAR-3 cell line; assay type: functional, cell-based; details: Homo sapiens
MCF7 [6] = test: Tested against […] breast carcinoma (doxorubicin resistant) cell line in the sulforhodamine B assay.; assay type: functional, cell-based; details: Homo sapiens; procedure, shortened: as §1
MCF7 [7] = test: Tested against […] breast carcinoma (mitoxantrone resistant)cell line in the sulforhodamine B assay.; assay type: functional, cell-based; details: Homo sapiens; procedure, shortened: as §1
UACC-375 = test: Inhibitory activity against […] cell line; assay type: functional, cell-based; details: Homo sapiens
MCF7 [8] = test: Tested against […] breast carcinoma (sensitive) cell line in the sulforhodamine B assay.; assay type: functional, cell-based; details: Homo sapiens; procedure, shortened: as §1
L1210 [9] = test: Inhibitory activity against resistant murine leukemia L1210 cell lines.; assay type: functional, cell-based; details: Mus musculus
Rattus norvegicus = species: Rattus norvegicus; test: Cardiotoxicity by a neonatal rat heart myocyte assay; assay type: toxicity
Procedure, shortened: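 Neonatal rat heart myocytes exposed to drug for 1 h. Read-out is the ATP/protein ratio relative to untreated control myocytes. IC50 is the 1-h concentration that reduces this ratio to 50% of control.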

[10] = Toxicity ratio determined by the quotient of IC50 values in the myocytes divided by the average value in the three tumor lines.; assay type: functional
Procedure, shortened: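 Ratio is the myocyte cardiotoxicity IC50 (1-h exposure, ATP/protein ratio versus untreated myocytes) divided by the mean IC50 in sensitive L1210 and the two human tumor lines, measured with continuous exposure.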

Tumor cell line = test: An average for IC50 values in the two solid tumor cell lines.; assay type: functional, cell-based
WiDr [11] = test: Compound tested against WiDr colon carcinoma (resistant) in the sulforhodamine B assay.; assay type: functional, cell-based; details: Homo sapiens; procedure, shortened: as §1
L1210 [12] = test: Compound was tested against L1210 leukemia at % increase in life span (ILS) in mice at 8 mg/kg dosage.; assay type: functional; details: Mus musculus
Procedure, shortened: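 Male DBA/2J mice, 10 per group, inoculated ip on day 0 with 10^6 freshly harvested leukemia cells. Compound given ip in equal doses on days 1, 5 and 9; controls received saline ip on the same days. Highest dose set 10% below the acute LD10. %ILS = 100 × (treated − control)/control, using median life span per group; value reported at highest nontoxic dose.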

WiDr [13] = test: Compound was tested against WiDr colon (sensitive) cell line in the sulforhodamine B assay.; assay type: functional, cell-based; details: Homo sapiens; procedure, shortened: as §1
WiDr [14] = test: Compound was tested against WiDr colon carcinoma (resistant)cell line in the sulforhodamine B assay.; assay type: functional, cell-based; details: Homo sapiens; procedure, shortened: as §1
A549 [15] = test: Compound was tested against A549 lung carcinoma cell line in the sulforhodamine B assay.; assay type: functional, cell-based; details: Homo sapiens; procedure, shortened: as §1

Row | Structure (SMILES) | IC50 (L1210 [1]) [nM] | IC50 (WiDr [2]) [nM] | IC50 [3] [nM] | IC50 (A549 [4]) [nM] | IC50 (WiDr [5]) [nM] | IC50 (OVCAR-3) [nM] | IC50 (MCF7 [6]) [nM] | IC50 (UACC-375) [nM] | IC50 (MCF7 [8]) [nM] | IC50 (L1210 [9]) [nM] | IC50 (Tumor cell line) [nM] | IC50 (WiDr [11]) [nM] | IC50 (WiDr [13]) [nM] | IC50 (WiDr [14]) [nM] | IC50 (A549 [15]) [nM] | IC50 (MCF7 [7]) [nM] | IC50 (Rattus norvegicus) [nM] | Toxicity ratio [10] | Activity (Rattus norvegicus) | ILS at 8 mg/kg (L1210 [12]) [%]
1 | CC(=O)Nc1ccc2c3c(c4ccccc4cc13)C(=O)N(CCN(C)C)C2=O | 486 |  | 4620 |  |  | 6080 |  | 7290 |  | 729 | 6680 |  |  |  |  |  | 12900 | 2.8 |  | 
2 | CN(C)CCN1C(=O)c2ccc(Cl)c3cc4c(Cl)cccc4c(c23)C1=O | 472 |  | 630 |  |  | 945 |  | 472 |  | 590 | 709 |  |  |  |  |  | > 23600 | >37 |  | 
3 | CN(C)CCN1C(=O)c2ccc(N(C)C)c3cc4ccccc4c(c23)C1=O | 23 | 130 | 209 | 23 | 90 | 503 | 130 | 101 | 68 | 96 | 302 |  |  |  |  | 79 |  | 223 | 46600 | 
4 | CSc1c2ccccc2c2c3c(cccc13)C(=O)N(CCN(C)C)C2=O | 6250 |  | 2790 |  |  | 750 |  | 1380 |  | 1220 | 1060 |  |  |  |  |  | > 50000 | >18 |  | 
5 | COc1c2ccccc2c2c3c(cccc13)C(=O)N(CCN(C)C)C2=O | 117 | 260 | 134 | 91 | 180 | 130 | 180 | 156 | 150 | 109 | 143 |  |  |  |  | 270 | 26000 | 194 |  | 
6 | CN(C)CCN1C(=O)c2ccc(O)c3cc4ccccc4c(c23)C1=O | 217 |  | 1360 |  |  | 723 |  | 3130 |  | 145 | 1930 |  |  |  |  |  | > 24100 | >18 |  | 
7 | CN(C)CCN1C(=O)c2ccc(NCCO)c3cc4ccccc4c(c23)C1=O | 6 |  | 24 |  |  | 19 |  | 48 |  | 48 | 34 |  |  |  |  |  | 1210 | 50 |  | 
8 | Cc1c2ccccc2c2c3c(cccc13)C(=O)N(CCN(C)C)C2=O | 34 |  | 35 |  |  | 28 |  | 42 |  | 70 | 35 |  |  |  |  |  | 1680 | 49 |  | 
9 | CN(C)CCN1C(=O)c2cccc3c(N)c4ccccc4c(c23)C1=O | 5.4 |  | 10.8 | 7 | 18 | 12 | 71 | 15 | 20 | 6.8 | 14 | 100 |  |  |  | 80 | 1950 | 181 |  | 
10 | CN(C)CCN1C(=O)c2cccc3c(O)c4ccccc4c(c23)C1=O | 472 |  | 2590 |  |  | 1180 |  | 6130 |  | 212 | 3660 |  |  |  |  |  | > 24100 | >9 |  | 
11 | COc1ccc2c3c(c4ccccc4cc13)C(=O)N(CCN(C)C)C2=O | 2.6 | 33 | 3.9 | 2.2 | 17 | 1.3 | 270 | 7.8 | 14 | 3.9 | 4.6 |  |  |  |  | 19 | 799 | 205 |  | 86
12 | CNCCN1C(=O)c2ccc(OC)c3cc4ccccc4c(c23)C1=O | 41 |  | 913 |  |  | 540 |  | 2160 |  | 27 | 1350 |  |  |  |  |  | 8100 | 8.9 |  | 

Further compounds by falling IC50 [3], results first:

Row | IC50 (L1210 [1]) [nM] | IC50 (WiDr [2]) [nM] | IC50 [3] [nM] | IC50 (A549 [4]) [nM] | IC50 (WiDr [5]) [nM] | IC50 (OVCAR-3) [nM] | IC50 (MCF7 [6]) [nM] | IC50 (UACC-375) [nM] | IC50 (MCF7 [8]) [nM] | IC50 (L1210 [9]) [nM] | IC50 (Tumor cell line) [nM] | IC50 (WiDr [11]) [nM] | IC50 (WiDr [13]) [nM] | IC50 (WiDr [14]) [nM] | IC50 (A549 [15]) [nM] | Structure (SMILES) | IC50 (MCF7 [7]) [nM] | IC50 (Rattus norvegicus) [nM] | Toxicity ratio [10] | Activity (Rattus norvegicus) | ILS at 8 mg/kg (L1210 [12]) [%]
13 | 53 |  | 1880 |  |  | 267 |  | 5330 |  | 53 | 2800 |  |  |  |  | CNCCN1C(=O)c2ccc(Cl)c3cc4ccccc4c(c23)C1=O |  | 7600 | 4 |  | 
14 | 524 |  | 1420 |  |  | 2880 |  | 839 |  | 524 | 1860 |  |  |  |  | CN(C)CCNc1c2ccccc2c2c3c(cccc13)C(=O)N(CCN(C)C)C2=O |  | 291000 | 205 |  | 
15 | 487 |  | 649 |  |  | 730 |  | 730 |  | 487 | 730 |  |  |  |  | CC(=O)Nc1c2ccccc2c2c3c(cccc13)C(=O)N(CCN(C)C)C2=O |  | > 23600 | >36 |  | 
16 | 183 |  | 409 |  |  | 522 |  | 522 |  | 235 | 522 |  |  |  |  | CCc1ccc2c3c(c4ccccc4cc13)C(=O)N(CCN(C)C)C2=O |  | 7830 | 19 |  | 
17 | 154 |  | 351 |  |  | 386 |  | 514 |  | 206 | 450 |  |  |  |  | CN(C)CCN1C(=O)c2cccc3c(Cl)c4ccccc4c(c23)C1=O |  | 10800 | 31 |  | 
18 | 17 | 270 | 289 | 19 | 110 | 364 | 170 | 485 | 80 | 49 | 425 |  |  |  |  | CCCOc1ccc2c3c(c4ccccc4cc13)C(=O)N(CCN(C)C)C2=O | 110 | 7760 | 27 |  | 
19 | 63 | 33 | 154 | 56 | 170 | 175 | 200 | 225 | 23 | 50 | 200 |  |  |  |  | CCOc1c2ccccc2c2c3c(cccc13)C(=O)N(CCN(C)C)C2=O | 110 | 5300 | 34 |  | 
20 | 77 |  | 77 |  |  | 116 | 120 | 39 | 25 | 64 | 78 |  | 70 | 350 | 19 | CN(C)CCN1C(=O)c2ccc(Cl)c3cc4ccccc4c(c23)C1=O | 50 | 4110 | 53 |  | 
21 |  |  | 74 |  |  |  |  |  |  |  | 109 |  |  |  |  | CN(C)CCN1C(=O)c2ccc(N)c3cc4ccccc4c(c23)C1=O |  | 1490 | 20 |  | 
22 | 35 |  | 73 |  |  | 93 |  | 93 |  | 35 | 93 |  |  |  |  | CN(C)CCN1C(=O)c2ccc(S(C)(=O)=O)c3cc4ccccc4c(c23)C1=O |  | 2320 | 32 |  | 
23 | 2.9 |  | 69 |  |  | 176 |  | 29 |  | 6.8 | 103 |  |  |  |  | CN(C)CCNc1ccc2c3c(c4cccc(Cl)c4cc13)C(=O)N(CCN(C)C)C2=O |  | 3230 | 47 |  | 
24 | 6 | 110 | 41 | 4.5 |  | 19 | 75 | 97 | 20 | 4.8 | 58 |  |  |  |  | CCSc1ccc2c3c(c4ccccc4cc13)C(=O)N(CCN(C)C)C2=O | 33 | 7740 | 189 |  | 
25 | 0.37 | 64 | 9.7 | 4.2 | 12 | 8.7 | 12 | 20 | 10 | 0.52 | 14 |  |  |  |  | CSc1ccc2c3c(c4ccccc4cc13)C(=O)N(CCN(C)C)C2=O | 44 | 3000 | 310 |  | 
